# From PubChem
# RAM network inh: yeast RAM network inhibition; 190,000 tested, 1.8% active; AID 868; S. cerevisiae dse1pr::URA3 reporter, 5-FOA growth OD615, 2 d; analog-sensitive cbk1-as2 kinase mutant strain; inhibition, % at 50 µM;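 active = inhibition above a set limit, 3 SD over mean compound inhibition, cut at about 8.4% in these data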;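 also: 0% = DMSO-only wells with no growth and 100% = 10 µM 1-NA-PP1 full growth; inhibition rescues growth on 5-FOA so higher OD means more RAM inhibition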
# Yeast growth inh: yeast BB579 growth reduction in restrictive medium; inhibition, % at 10 µM; 140,000 tested, 0.51% active; S. cerevisiae BB579 growth, OD615, 48 h;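 active = inhibition above a set limit, 3 SD over the mean compound inhibition, cut at about 44% in these data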
#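 Test system: S. cerevisiae DeaD strain BB579 yeast; Medium: restrictive CSMM-D medium; Compound: one dose, 10 µM compound with 0.25% DMSO; Incubation: 4 h cell preincubation, 48 h compound exposure, 30 °C humidified; Signal: OD at 615 nm; Benchmarks: amphotericin B at 10 µg/mL as positive control.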
# TNAP inh hi DEA: blocks human TNAP under high phosphate acceptor concentration; P05186; purified TNAP, CDP-star luminescence, 1 M DEA; inhibition, % at 20 µM; 200,000 tested, 0.03% active; AID 1135;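 active = over 50% inhibition of tissue-nonspecific alkaline phosphatase at 20 µM in the single-dose screen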;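 also: plate controls were DMSO wells for no effect and EDTA-quenched wells as full inhibition for full effect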
# Target sequence (P05186 whole entry, looked up): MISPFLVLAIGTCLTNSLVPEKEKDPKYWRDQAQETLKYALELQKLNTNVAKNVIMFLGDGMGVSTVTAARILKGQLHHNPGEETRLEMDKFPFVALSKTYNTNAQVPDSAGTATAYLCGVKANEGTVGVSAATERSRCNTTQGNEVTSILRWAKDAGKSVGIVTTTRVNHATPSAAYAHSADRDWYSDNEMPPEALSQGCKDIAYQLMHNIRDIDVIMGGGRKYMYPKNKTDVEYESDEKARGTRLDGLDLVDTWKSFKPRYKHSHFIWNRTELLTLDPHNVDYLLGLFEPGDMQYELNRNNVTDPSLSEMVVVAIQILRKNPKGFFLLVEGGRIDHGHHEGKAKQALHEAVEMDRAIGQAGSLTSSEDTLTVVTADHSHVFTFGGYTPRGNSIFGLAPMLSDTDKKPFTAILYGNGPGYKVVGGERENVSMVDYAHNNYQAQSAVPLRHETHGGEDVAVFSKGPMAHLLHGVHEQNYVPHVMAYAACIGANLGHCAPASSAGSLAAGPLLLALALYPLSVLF
# TNAP act hi DEA: TNAP (human) activation, high acceptor; P05186; 200,000 tested, under 10 active; activation factor at 20 µM; purified TNAP, CDP-star luminescence, 1 M DEA, 30 min; stronger effect = higher value; 0 = EDTA background, 1 = DMSO-only activity;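 active = activation factor at least 2 at 20 µM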
#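 Measured by: Luminescent substrate turnover signal | Test system: Human TNAP | Input: TNAP 1/800 final | Dosing: 20 µM single point | Schedule: 30 min, room temperature | Controls: EDTA wells as negative control, DMSO wells as positive control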
# Yeast life ext: extends the lifespan of yeast | AID 775 | inhibition of the nicotinamide effect, % at 10 µM | 130,000 tested, 0.68% active | S. cerevisiae growth with nicotinamide, OD615; deaD strain in restrictive glucose medium;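 active = inhibition above a set limit, placed 3 SD over the median of all compounds, cut at about 26% in these data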;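 also: 0% = nicotinamide-treated wells and 100% = cells grown without nicotinamide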
#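 assay system = DeaD-strain S. cerevisiae | buffer or medium = restrictive glucose medium | reagent = 1.5 mM nicotinamide | compound = 10 µM single point, 0.25% DMSO | incubation = 48 h compound exposure at 30 °C, humidified | signal = OD615 measurement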
# TNAP inh no acc: TNAP (human) inhibition, acceptor-free conditions. AID 1012. purified TNAP, CDP-star luminescence, 30 min. inhibition, % at 20 µM. 200,000 tested, 0.26% active. P05186;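 active = tissue-nonspecific alkaline phosphatase inhibition above about 50% at 20 µM in the single-dose screen, limit read from the data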;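 also: 0% = DMSO negative control and 100% = EDTA positive control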
# An asterisk follows results filed as active; x = no result shown. Sampled rows, rich in hits. Any-hit rate of the full collection: about 2.8%.
SMILES,RAM network inh,Yeast growth inh,TNAP inh hi DEA,TNAP act hi DEA,Yeast life ext,TNAP inh no acc
c1ccc(C2CC(c3ccccc3)n3c(nc4ccccc43)N2)cc1 (stereo unspecified),2,-27,-1,1,6,-8
O=C1/C(=C/c2ccccn2)SC(=S)N1NS(=O)(=O)c1ccccc1,7,x,4,1,x,5
COc1ccc(OC)c(S(=O)(=O)Nc2cnc3ccccc3c2)c1,0,10,82*,0.2,-4,94*
Cc1c(NC(=O)c2cnn3c2NC(c2ccco2)CC3C(F)(F)F)c(=O)n(-c2ccccc2)n1C (stereo unspecified),3,-61,-1,1,13,-13
CCCCCCCCn1c(N2CCN(c3cccc(Cl)c3)CC2)nc2c1c(=O)[nH]c(=O)n2C,9.1*,-59,-2,1,-15,-58
Cc1ccc2nc(-c3ccc(NC(=O)CSc4ccccc4)cc3)[nH]c2c1,3,-22,1,1,76*,-7
CC(c1ccco1)N(C(=O)c1ccccc1NS(=O)(=O)c1ccc(Cl)c([N+](=O)[O-])c1)c1ccccn1 (stereo unspecified),1,-25,-6,1.1,40*,-6
N#Cc1nc(Cc2ccccc2)oc1N1CCN(c2ccccc2)CC1,5,-33,-7,1.1,-8,-11
C=CCN1C(=O)C(Cc2ccc(SC(F)F)cc2)SC1=Nc1ccc(C(=O)O)cc1 (stereo unspecified),8.7*,x,-2,1,x,-12
COc1ccc(-c2cc(=O)c3ccccc3s2)cc1,8.8*,-34,-1,1,-29,-4
CC(C)c1ccc(/C=C/C(=O)NCCCc2ccccc2)cc1,8.6*,-17,13,0.9,5,-2
O=C(CCc1ccccc1)Nc1ncn[nH]1,1,-6,0,1,-15,-216
COCCNC(=S)N/N=C/c1ccc(OCc2ccc(C(=O)OC)cc2)c(OC)c1,10*,-71,0,1,10,-5
CC1=C(C(=O)OCc2ccccc2)C(c2cccc([N+](=O)[O-])c2)NC(=O)N1CCCCCC(=O)O (stereo unspecified),11*,-54,-6,1.1,10,-11
CC(=O)c1cccc(NC(=O)COc2cc3oc(=O)c(CC(C)O)c(C)c3cc2Cl)c1 (stereo unspecified),7,-44,-6,1.1,4,8
CC(C)(C)NS(=O)(=O)c1ccc(CCC(=O)Nc2cc(Cl)ccc2Oc2ccccc2)cc1,2,-8,-4,1,-13,-12
Cc1ccc(Cn2cc(C(=O)c3ccc(F)cc3)c(=O)c3cc4c(cc32)OCCO4)cc1,10*,-24,-6,1.1,4,-8
COc1ccc(NCc2ccc([N+](=O)[O-])s2)cc1,0,27,2,1,22,15
CC(NC(=O)CSc1ccccc1C(=O)O)C1CC2CCC1C2 (stereo unspecified),2,x,-2,1,x,-4
CN(CC(=O)Nc1ccc(F)cc1)C(=O)COc1ccc(C(=O)c2ccccc2)cc1,2,-18,-1,1,-6,-6
Cc1oc2c(c1C(=O)c1ccccc1)C(=O)C(=O)c1ccccc1-2,2,1,2,1,-24,-1
CN(C)CC(C(=O)c1ccccc1)c1ccccc1 (stereo unspecified),1,-38,1,1,101*,-10
O=C(Nc1ccc(Br)cn1)c1cccc(-c2cc3ccccc3oc2=O)c1,0,-37,0,1,76*,-1
C/C(=N\NC(=O)CSCc1ccccc1Cl)c1cc(O)ccc1O,-1,x,6,0.9,x,75*
c1ccc(CCn2c(C3CC3)nc3ccccc32)cc1,2,-12,-1,1,-5,-20
SMILES,RAM network inh,Yeast growth inh,TNAP inh hi DEA,TNAP act hi DEA,Yeast life ext,TNAP inh no acc
CCOC(=O)c1ccc(Oc2nc(OC)cc(OC)n2)cc1,2,x,-4,1,x,-15
Cc1ccnc(NC(c2ccccn2)c2c(C)[nH]c3ccccc23)c1 (stereo unspecified),2,x,-1,1,x,-11
N#Cc1c(NC(=S)NC(=O)Cc2cccs2)sc2c1CCCCC2,5,-33,3,1,-3,8
Cc1[nH]nc2nc3c(c(OC(=O)c4ccccc4)c12)c(=O)n(C)c(=O)n3C,-1,23,-3,1,52*,-11
Cc1ccc(C(=O)N/C(=C\c2ccccc2)C(=O)OCc2ccccc2)cc1,9.5*,-26,5,1,3,-2
Cc1cc(C)nc(/N=C2\NC(=O)CC(C(=O)O)N2c2ccc(C)c(C)c2)n1 (stereo unspecified),6,x,-8,1.1,x,-12
CCn1c2ccccc2c2nnc(SCCCn3c(=O)[nH]c4ccccc43)nc21,3,-69,1,1,-10,0
COc1ccc(N/N=C(\C#N)C(N)=O)cc1,2,58*,2,1,7,7
CCN(CC)C(=O)c1c(C)[nH]c(=S)c(C#N)c1-c1ccco1,0,x,-2,1,x,-11
Brc1ccccc1-c1nnc(SCc2nc3ccccc3s2)o1,8.6*,1,-4,1,-4,-12
O=C(CNCc1ccccc1)Nc1ccc(Oc2ccccc2)cc1,11*,x,-6,1.1,x,-13
O=C(OCC(=O)N1CCc2ccccc2C1)c1cccs1,0,x,-2,1,x,-3
NS(=O)(=O)c1cccnc1Nc1cccc(Cl)c1Cl,2,-32,50*,0.5,19,29
O=C(C1=C[C@@H](c2ccc3c(c2)OCO3)C[C@@H](OCc2ccc(CO)cc2)O1)N1CCOCC1,11*,x,-9,1.1,x,-10
COCC(=O)Nc1ccccc1-c1ccccc1,1,x,-4,1,x,-11
NS(=O)(=O)c1cccnc1Nc1ccc(Cl)c(Cl)c1,3,-91,42,0.6,-13,27
Oc1cccc2ccc(Nc3ccccn3)nc12,1,97*,1,1,-20,-16
C=CCNC1=C(Cl)C(=O)N(c2ccccc2Cl)C1=O,8.9*,-82,0,1,5,7
CCSc1cc(N2CCOCC2)nc(-c2ccc(Cl)cc2)n1,11*,-27,-2,1,4,-5
O=[N+]([O-])c1cc(CN2CCN(c3ccccc3)CC2)c(O)c2ncccc12,-1,x,13,0.9,x,18
COc1ccc(C)cc1NC(=O)C(Sc1nnc(Nc2cc(C)ccc2OC)s1)c1ccccc1 (stereo unspecified),8.5*,-60,-5,1,9,-18
N#Cc1nc(-c2cccc3ccccc23)oc1N1CCCCC1,2,6,1,1,-2,-13
COc1ccc(OC)c(S(=O)(=O)Nc2ccc(F)cc2)c1,1,-1,-1,1,-10,-6
